# Test results reported in PubChem BioAssay.
# Active and inactive are the calls of the source.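 Rule for the calls, unless noted: active = GFP response above 150% of the DMSO level; inconclusive = fewer than 70 events counted for a yeast strain; inactive = the rest.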
# Columns and labels:
# [1] = hit retest on RPL19A-GFP reporter strain – cell-based, S. cerevisiae, flow cytometry, cherry picks, mother/daughter gates, confirmation (AID 2270;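 active = GFP response below 50% of the DMSO control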); conditions: 3 h, at 10 µM, stronger effect = lower value, 100 = same GFP as DMSO wells
# [2] = yeast TOR pathway reporter LAP4-GFP change – cell-based, cherry picks, flow cytometry, mother/daughter gates, confirmation (AID 2271;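 active = GFP response above 150% of the DMSO control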;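 note: ratio of sample to DMSO plate mean so 100% equals DMSO level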); conditions: S. cerevisiae LAP4-GFP strain, 3 h, at 10 µM, stronger effect = higher value, 100 means same as DMSO control
# In short: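 Material: Alexa 633-stained baker's yeast GFP-fusion strain; Compound dosing: single test-compound dose, 10 µM final; Incubation: 30 °C, 3 h compound incubation, rotating; Detection: HT flow cytometry, GFP fluorescence channel; Control set: positive rapamycin (400 ng/mL), negative DMSO.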
# [3] = TOR pathway reporter MEP2-GFP, retest of hits – S. cerevisiae, flow cytometry GFP, cherry picks, confirmation (AID 2272;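 active = GFP response above 150% of the DMSO control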;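 note: ratio of well signal to plate DMSO mean so 100% equals DMSO level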); conditions: S. cerevisiae MEP2-GFP strain, 3 h, at 10 µM, stronger effect = higher value
# [4] = yeast AGP1-GFP fluorescence change, single-dose – cell-based, flow cytometry, S. cerevisiae, cherry picks, confirmation (AID 2273);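 note: median GFP channel fluorescence over the whole cell population gate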; conditions: S. cerevisiae AGP1-GFP strain, 3 h, at 10 µM
# [5] = TOR pathway CIT2 reporter hit retest – S. cerevisiae, GFP fusion, cherry picks, mother/daughter gates, confirmation (AID 2274); conditions: S. cerevisiae CIT2-GFP strain, flow cytometry, 3 h, at 10 µM, stronger effect = higher value
# [6] = measured here: daughter cell gate
# [7] = measured here: mother cell gate
# [8] = measured here: daughter cell gate response
# [9] = measured here: mother cell gate response
Compound,GFP response vs DMSO [1],"GFP response vs DMSO [1, 6] [%]","GFP response vs DMSO [1, 7] [%]",GFP response relative to DMSO [2],"GFP response relative to DMSO [2, 8] [%]","GFP response relative to DMSO [2, 9] [%]",GFP response vs DMSO [3],"GFP response, % of DMSO [4]","GFP response, % of DMSO [5]","GFP response, % of DMSO [5, 6] [%]","GFP response, % of DMSO [5, 7] [%]"
Cc1ccc(-c2csc(NC(=O)c3cccc([N+](=O)[O-])c3)n2)cc1,101% (inactive),98.1,97.5,97% (inactive),95.9,97.3,107% (inactive),99.6% (inactive),98.8% (inactive),97.4,93.2
S=c1[nH]nc(-c2ccco2)n1/N=C/C(Cl)=C/c1ccccc1,98.4% (inactive),98.5,98.3,129% (inactive),121,131,112% (inactive),95.6% (inactive),97.8% (inactive),100,94.5
Cc1ccc(NC(=S)c2nc3ccccc3[nH]2)cc1,101% (inactive),99.6,99.3,125% (inactive),120,128,109% (inactive),88.3% (inactive),102% (inactive),103,99.3
CS(=O)(=O)c1nc(-c2ccccc2)cc(C(F)(F)F)n1,102% (inactive),105,95.9,192% (active),179,189,146% (inactive),102% (inactive),95.2% (inactive),101,86.9
N=C1/C(=C\c2ccc(Br)o2)C(=O)N=C2SC(CC(=O)N3CCCCC3)=NN12,97.4% (inactive),96.8,95.5,104% (inactive),103,102,103% (inactive),104% (inactive),107% (inactive),108,108
O=C(OCn1ncc(Br)c(Br)c1=O)c1c(F)cccc1F,93.3% (inactive),94,90.6,168% (active),153,175,98.8% (inactive),116% (inactive),97.2% (inactive),105,88.8
Cc1[nH]n(-c2ccccc2)c(=O)c1/C=N/Nc1nncc(-c2ccccc2)n1,88.1% (inactive),85.8,88.9,149% (inactive),137,151,108% (inactive),110% (inactive),86% (inactive),84.1,83.8
COC(=O)CNc1c(-c2ccccn2)nc2ccc(Br)cn12,100% (inactive),103,100,96.7% (inactive),96,96.1,102% (inactive),98.7% (inactive),107% (inactive),106,104
O=C(C1CCN(Cc2nc(Cc3cccc(F)c3)no2)CC1)N1CCOCC1,99.5% (inactive),99,99.8,96.2% (inactive),100,97.2,100% (inactive),103% (inactive),100% (inactive),99.7,102
C/C(CCC12CC3CC(CC(C3)C1)C2)=N\NC(N)=S,87.9% (inactive),84.6,90.7,133% (inactive),125,135,98.3% (inactive),96% (inactive),89.8% (inactive),88.1,87.8
O=c1c2c(-c3ccc(Cl)cc3)csc2ncn1/N=C/c1cccc([N+](=O)[O-])c1O,99.3% (inactive),99.3,98.6,97.7% (inactive),95,99.5,99.5% (inactive),96.2% (inactive),99.3% (inactive),98.3,98
Cc1cc(NCCCn2ccnc2)n2ncc(-c3ccccc3)c2n1,96.6% (inactive),99.1,96.7,95.7% (inactive),94.2,96.2,99% (inactive),104% (inactive),100% (inactive),101,101
COc1ccc(C(=O)NC(=S)NNC(=O)c2cnccn2)cc1,99.3% (inactive),91.3,96,285% (active),176,262,114% (inactive),95.2% (inactive),104% (inactive),96.4,93.3
COc1cc(NC(=O)c2ccccc2[N+](=O)[O-])ccc1NC(=O)c1cc2ccccc2o1,101% (inactive),99.1,101,97% (inactive),97.5,97.3,103% (inactive),101% (inactive),97.3% (inactive),97.4,95.6
CCOC(=O)CSC1=NC(=O)/C(=C/c2ccc(Br)cc2)S1,96.3% (inactive),86.3,92.8,161% (active),136,170,98.8% (inactive),103% (inactive),83.5% (inactive),77.8,79.8
CN1c2ccsc2/C(=N/Nc2ccc(F)cc2)CS1(=O)=O,99.2% (inactive),99.6,99,134% (inactive),130,134,114% (inactive),103% (inactive),109% (inactive),108,109
Cc1nnc(OCc2nc3ccccc3n2C)c2ccccc12,101% (inactive),102,101,98.8% (inactive),93.6,100,99.5% (inactive),94.3% (inactive),96.4% (inactive),96.4,95.6

Compound,GFP response vs DMSO [1],"GFP response vs DMSO [1, 6] [%]","GFP response vs DMSO [1, 7] [%]",GFP response relative to DMSO [2],"GFP response relative to DMSO [2, 8] [%]","GFP response relative to DMSO [2, 9] [%]",GFP response vs DMSO [3],"GFP response, % of DMSO [4]","GFP response, % of DMSO [5]","GFP response, % of DMSO [5, 6] [%]","GFP response, % of DMSO [5, 7] [%]"
O=S(=O)(c1ccccc1)c1ncc(C(F)(F)F)cc1O,96.5% (inactive),98.4,94.8,97.7% (inactive),97.5,99.5,110% (inactive),104% (inactive),101% (inactive),99.3,102
CC(=O)c1sc(NC(=O)c2ccco2)nc1-c1ccccc1,98.4% (inactive),101,96.5,107% (inactive),101,108,103% (inactive),94.9% (inactive),110% (inactive),112,108
COc1cc(SSc2cc(OC)cc([N+](=O)[O-])c2N)c(N)c([N+](=O)[O-])c1,89% (inactive),78.4,80.4,265% (active),153,252,118% (inactive),124% (inactive),145% (inactive),112,143
Cc1ccc(N2C(=O)C3C4C=CC(CNC(=S)N5CCN(c6ccccn6)CC5)(O4)C3C2=O)cc1 (stereo not drawn),98.7% (inactive),99.6,98.6,113% (inactive),109,111,106% (inactive),105% (inactive),99.3% (inactive),100,96.8
O=C1CC(Sc2nnc(-c3ccccc3)o2)C(=O)N1c1ccccc1 (stereo not drawn),99.9% (inactive),98.7,100,106% (inactive),105,107,102% (inactive),98.7% (inactive),97.8% (inactive),99.7,93.4
COc1ccc(OC)c(S(=O)(=O)ON2C(=O)c3ccccc3C2=O)c1,105% (inactive),98.3,93.8,156% (active),157,158,114% (inactive),96.9% (inactive),102% (inactive),119,87.5
CCOc1cc(-c2noc(-c3cccnc3)n2)ccc1OC,95.8% (inactive),94.7,95,98.9% (inactive),99,100,103% (inactive),100% (inactive),106% (inactive),103,106
CCc1ccc2c(c1)C1(NN=C(c3ccccc3)S1)C(=O)N2 (stereo not drawn),101% (inactive),99.1,97.7,133% (inactive),125,140,114% (inactive),102% (inactive),94.4% (inactive),99.2,89.5
CCOC(=O)CNc1c(-c2ccccc2)nc2ccc(Cl)cn12,96% (inactive),97.8,96.4,109% (inactive),105,114,97.5% (inactive),98% (inactive),95% (inactive),98.3,93.3
O=C(CSc1nnc(C2COc3ccccc3O2)o1)N1CCCC1 (stereo not drawn),97.8% (inactive),98.6,98.7,94.9% (inactive),98.2,95.1,98.8% (inactive),103% (inactive),112% (inactive),111,112
Cc1ccc(/C=C/C(=O)c2ccc([N+](=O)[O-])o2)cc1,101% (inactive),107,91.8,89.4% (inactive),89.8,85.2,114% (inactive),107% (inactive),106% (inactive),114,89.3
CCC(CC)C(=O)Nc1cccc(/C(C)=N/NC(=O)c2ccccc2Cl)c1,98.6% (inactive),97,99.1,99.8% (inactive),103,99.3,102% (inactive),100% (inactive),100% (inactive),99.7,102
Cc1ccc(-c2nc(NC(=O)c3nn(C)cc3[N+](=O)[O-])sc2C)cc1C,101% (inactive),101,102,95.3% (inactive),92.2,99.5,97.5% (inactive),95.4% (inactive),93.5% (inactive),94.6,93.3
CC(C(=O)O)n1nc(-c2ccccc2)c2ccccc21 (stereo not drawn),97.8% (inactive),99.6,95.3,99.5% (inactive),101,97.3,99% (inactive),102% (inactive),102% (inactive),101,101
COc1cc(NC(=O)c2ccc(Br)cc2)ccc1NC(=O)c1cc2ccccc2o1,99.9% (inactive),99,100,96.2% (inactive),98.7,98.3,100% (inactive),95.7% (inactive),96.5% (inactive),96.5,97.7
O=c1oc(/C=C/c2ccc([N+](=O)[O-])s2)nc2ccccc12,112% (inactive),113,108,184% (active),180,189,267% (active),107% (inactive),183% (active),180,181
